The results in this text go back to ChEMBL document CHEMBL1275331, “Discovery of a novel 5-HT(3) antagonist/5-HT(1A) agonist 3-amino-5,6,7,8-tetrahydro-2-{4-[4-(quinolin-2-yl)piperazin-1-yl]butyl}quinazolin-4(3H)-one (TZB-30878) as an orally bioavailable agent for irritable bowel syndrome” (J Med Chem, 2010).

A word on the IC50: it is the concentration that gives 50% inhibition. The Kp is tissue or fluid exposure divided by exposure in the circulation.

Activity calls are given as the source filed them. The rule behind the calls is not given here.

In data set [1] the target is Beta-1 adrenergic receptor (Homo sapiens, UniProt P08588). Description: Displacement of [3H](-)CGP12177 from human recombinant beta-1 adrenergic receptor. (In general: Loss of bound radioactivity is the signal in a displacement assay; it reports binding, not function.)
The target in the next data set is Adenosine receptor A3 (Homo sapiens, UniProt P0DMS8). Nature of the data set: Displacement of [125I]AB-MECA from human recombinant adenosine A3 receptor.
Data set [2] in a line: Drug level in Sprague-Dawley rat blood at 3 mg/kg, po after 2 hrs by HPLC analysis. Details: dose 3 mg/kg, route oral. Type of data set: ADME, organism-based. As to conditions: whole blood, read-out: Drug uptake. Summed up: (§1)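 Total compound concentration was measured in brain and blood at 2, 4 and 8 h after a single oral 3 mg/kg dose. Brain/blood ratio was also derived. Values are mean ± SD of three rats.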

Data set [3] concerns Rattus norvegicus. Description: Induction of 5HT1A receptor-mediated lower lip retraction behavior in rat at 10 mg/kg, iv after 30 mins. On the set-up: dose 10 mg/kg. Type of data set: functional, organism-based. The method, boiled down: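 Rats were conditioned to test procedures over 2 weeks and acclimated to the test cage for 1 h. Vehicle was saline containing diluted HCl. Lower lip retraction and flat body posture were scored on a 0–3 scale at 5, 10, 20 and 30 min after dosing.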

Data set [4] in a line: Drug level in Sprague-Dawley rat brain at 3 mg/kg, po after 8 hrs by HPLC analysis. It counts as ADME, organism-based. On the set-up: dose 3 mg/kg, route oral. As to conditions: read-out: Drug uptake. Summed up: as §1
The next data set deals with Neuromedin-K receptor (Homo sapiens, UniProt P29371). Description: Displacement of [3H]SR142801 from human recombinant NK3 receptor.
The nature of data set [5]: Ratio of drug level in brain to blood in Sprague-Dawley rat at 3 mg/kg, po after 2 hrs. Type of data set: ADME, organism-based. Details: dose 3 mg/kg, route oral. The method, boiled down: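 Rats dosed 3 mg/kg orally; total compound levels measured in brain and blood at 2, 4 and 8 h, brain/blood ratio derived. Mean ± SD of three rats.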
In data set [6] the target is T1, 5-hydroxytryptamine receptor 3A (Homo sapiens, UniProt P46098).
T1 sequence (P46098 whole entry): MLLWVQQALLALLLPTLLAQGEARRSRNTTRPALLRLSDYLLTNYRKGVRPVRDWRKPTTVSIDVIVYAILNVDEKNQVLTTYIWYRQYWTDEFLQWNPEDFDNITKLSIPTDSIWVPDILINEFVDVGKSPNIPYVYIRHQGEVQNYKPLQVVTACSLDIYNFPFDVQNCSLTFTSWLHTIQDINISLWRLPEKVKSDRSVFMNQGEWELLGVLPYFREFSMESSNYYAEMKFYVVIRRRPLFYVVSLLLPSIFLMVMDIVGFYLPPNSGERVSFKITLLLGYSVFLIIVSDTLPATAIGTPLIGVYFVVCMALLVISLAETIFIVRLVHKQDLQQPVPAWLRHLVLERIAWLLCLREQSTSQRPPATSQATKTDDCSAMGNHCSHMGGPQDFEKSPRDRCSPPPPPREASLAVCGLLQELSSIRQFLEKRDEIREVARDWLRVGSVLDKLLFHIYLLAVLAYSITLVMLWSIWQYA
Description: Displacement of [3H]BRL-43694 from human recombinant 5HT3 receptor.

Data set [7] in a line: Drug level in Sprague-Dawley rat blood at 3 mg/kg, po after 4 hrs by HPLC analysis. It counts as ADME, organism-based. Details: dose 3 mg/kg, route oral. As to conditions: whole blood, read-out: Drug uptake. Summed up:
as §1

Data set [8] deals with Rattus norvegicus. Description: Reduction in wrap restraint stress-induced defecation in WAY-100635-treated rat diarrhea-predominant irritable bowel syndrome model at 0.3 to 3 mg/kg, ip administered 20 mins following addition of 5HT1A receptor antagonist WAY-100635. Type of data set: functional, organism-based. Summed up: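 Rats received saline (with diluted HCl) or WAY-100635 sc; 20 min later compound or vehicle ip. Five minutes after, lightly anesthetized rats were wrapped for 1 h and feces counted. n = 8 per group, mean (SD); Wilcoxon and nonparametric Dunnett's tests.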

Data set [9] concerns the target 5-hydroxytryptamine receptor 2A (Rattus norvegicus, UniProt P14842). Description: Inhibition of rat 5HT2 receptor.
Another data set has as its target D(2) dopamine receptor (Homo sapiens, UniProt P14416). Description: Inhibition of human dopamine D2 receptor.
In data set [10] the target is T2, 5-hydroxytryptamine receptor 1A (Homo sapiens, UniProt P08908).
T2 sequence (P08908 whole entry): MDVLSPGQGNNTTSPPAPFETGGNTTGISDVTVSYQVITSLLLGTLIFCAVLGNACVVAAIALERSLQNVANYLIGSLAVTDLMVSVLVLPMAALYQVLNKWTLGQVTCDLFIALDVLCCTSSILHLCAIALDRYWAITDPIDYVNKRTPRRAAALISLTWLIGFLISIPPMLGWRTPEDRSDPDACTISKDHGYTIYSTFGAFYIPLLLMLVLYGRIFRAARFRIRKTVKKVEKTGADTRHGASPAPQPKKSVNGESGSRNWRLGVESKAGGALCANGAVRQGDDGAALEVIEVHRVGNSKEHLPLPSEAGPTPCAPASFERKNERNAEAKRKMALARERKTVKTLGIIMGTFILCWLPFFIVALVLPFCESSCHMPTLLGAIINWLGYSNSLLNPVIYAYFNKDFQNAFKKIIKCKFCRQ
Nature of the data set: Displacement of [3H]8-OH-DPAT from human 5HT1A receptor expressed in CHO cells by liquid scintillation counting. Type of data set: cell-based. The method, boiled down:
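CHO-cell membranes with human 5-HT1A were incubated with 0.25 nmol/L [3H]8-OH-DPAT (final) for 60 min at 27 °C. Buffer: 50 mM Tris-HCl, 10 mM MgSO4, 0.5 mM EDTA, 0.1% ascorbic acid, pH 7.4. Compound came from 270 μmol/L DMSO stock, diluted in buffer. Filtration was through GF/C presoaked in 0.3% polyethyleneimine, with two cold Tris washes. Run in duplicate or triplicate; percent inhibition of binding calculated.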

Data set [11] has as its system Rattus norvegicus. Description: Reduction in wrap restraint stress-induced defecation in rat diarrhea-predominant irritable bowel syndrome model at 1 to 10 mg/kg, po administered 1 hr prior to induction of stress. It counts as functional, organism-based. The method, boiled down:
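Lightly anesthetized rats had upper bodies wrapped with adhesive tape, then returned to observation cages; feces counted 1 h after wrapping. Compound or vehicle given orally 1 h before restraint; unwrapped animals as normal group. n = 8 per group, mean (SD); Wilcoxon and nonparametric Dunnett's tests.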

Data set [12] is described as follows: Drug level in Sprague-Dawley rat blood at 3 mg/kg, po after 8 hrs by HPLC analysis. It counts as ADME, organism-based. Details: dose 3 mg/kg, route oral. As to conditions: whole blood, read-out: Drug uptake. The method, boiled down: as §1
A further data set has as its target Adenosine receptor A2a (Homo sapiens, UniProt P29274). Description: Displacement of [3H]CGS21680 from human recombinant adenosine A2A receptor.

Chain of D(2) dopamine receptor (P14416 whole entry): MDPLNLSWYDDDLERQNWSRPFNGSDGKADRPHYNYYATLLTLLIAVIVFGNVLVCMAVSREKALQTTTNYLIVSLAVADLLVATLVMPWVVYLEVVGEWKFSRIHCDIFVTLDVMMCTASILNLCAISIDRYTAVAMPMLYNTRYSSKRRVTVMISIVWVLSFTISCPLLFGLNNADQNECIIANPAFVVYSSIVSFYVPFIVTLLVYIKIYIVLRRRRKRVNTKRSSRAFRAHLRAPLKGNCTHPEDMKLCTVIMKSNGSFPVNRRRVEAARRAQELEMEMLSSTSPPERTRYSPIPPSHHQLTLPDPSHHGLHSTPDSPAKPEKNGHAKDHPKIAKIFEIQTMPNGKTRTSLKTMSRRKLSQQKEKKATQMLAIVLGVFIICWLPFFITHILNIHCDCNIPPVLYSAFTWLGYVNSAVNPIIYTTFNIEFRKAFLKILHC
Chain of 5-hydroxytryptamine receptor 2A (P14842 whole entry): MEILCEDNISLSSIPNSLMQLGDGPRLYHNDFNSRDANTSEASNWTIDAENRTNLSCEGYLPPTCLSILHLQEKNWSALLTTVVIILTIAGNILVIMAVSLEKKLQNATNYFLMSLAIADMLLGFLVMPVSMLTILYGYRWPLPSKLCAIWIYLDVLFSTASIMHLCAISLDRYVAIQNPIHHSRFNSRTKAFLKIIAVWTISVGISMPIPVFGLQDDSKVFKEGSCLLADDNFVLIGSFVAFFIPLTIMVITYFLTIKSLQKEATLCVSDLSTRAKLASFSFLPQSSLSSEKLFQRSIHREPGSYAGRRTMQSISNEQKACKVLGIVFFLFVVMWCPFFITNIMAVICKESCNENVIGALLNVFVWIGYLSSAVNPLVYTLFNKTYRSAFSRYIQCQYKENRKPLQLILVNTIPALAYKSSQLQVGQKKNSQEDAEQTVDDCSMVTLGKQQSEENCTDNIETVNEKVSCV
Chain of Neuromedin-K receptor (P29371 whole entry): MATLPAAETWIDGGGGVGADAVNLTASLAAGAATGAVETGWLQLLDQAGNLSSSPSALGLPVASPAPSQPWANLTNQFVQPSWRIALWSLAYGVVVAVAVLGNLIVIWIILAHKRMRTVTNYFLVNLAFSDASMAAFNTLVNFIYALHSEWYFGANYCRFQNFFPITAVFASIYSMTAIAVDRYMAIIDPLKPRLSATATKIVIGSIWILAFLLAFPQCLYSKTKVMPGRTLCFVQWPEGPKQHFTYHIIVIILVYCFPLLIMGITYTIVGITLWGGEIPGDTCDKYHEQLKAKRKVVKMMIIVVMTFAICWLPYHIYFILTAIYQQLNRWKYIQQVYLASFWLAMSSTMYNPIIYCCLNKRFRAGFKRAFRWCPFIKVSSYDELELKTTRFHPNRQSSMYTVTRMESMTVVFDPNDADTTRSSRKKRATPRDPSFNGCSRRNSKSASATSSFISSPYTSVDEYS
Chain of Adenosine receptor A2a (P29274 whole entry): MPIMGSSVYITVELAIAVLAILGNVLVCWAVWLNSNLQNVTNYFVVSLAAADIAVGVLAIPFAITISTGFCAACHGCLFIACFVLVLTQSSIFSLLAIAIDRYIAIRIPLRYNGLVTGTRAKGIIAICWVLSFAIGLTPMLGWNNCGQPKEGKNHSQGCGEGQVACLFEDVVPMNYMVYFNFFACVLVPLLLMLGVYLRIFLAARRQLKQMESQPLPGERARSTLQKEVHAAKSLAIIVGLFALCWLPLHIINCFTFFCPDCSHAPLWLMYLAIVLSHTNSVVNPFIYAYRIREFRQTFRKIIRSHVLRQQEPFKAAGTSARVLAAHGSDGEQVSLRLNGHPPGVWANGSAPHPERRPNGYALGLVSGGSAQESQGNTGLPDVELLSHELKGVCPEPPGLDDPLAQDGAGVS
Chain of Adenosine receptor A3 (P0DMS8 whole entry): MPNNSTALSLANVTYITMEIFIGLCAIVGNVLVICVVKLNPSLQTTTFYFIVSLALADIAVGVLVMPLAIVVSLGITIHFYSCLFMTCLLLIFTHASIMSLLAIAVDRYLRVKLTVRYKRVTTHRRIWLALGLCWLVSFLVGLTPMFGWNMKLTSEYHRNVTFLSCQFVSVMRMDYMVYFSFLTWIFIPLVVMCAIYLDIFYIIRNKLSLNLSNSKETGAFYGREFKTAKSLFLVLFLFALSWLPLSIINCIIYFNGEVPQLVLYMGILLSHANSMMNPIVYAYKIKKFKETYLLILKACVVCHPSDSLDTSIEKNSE
Chain of Beta-1 adrenergic receptor (P08588 whole entry): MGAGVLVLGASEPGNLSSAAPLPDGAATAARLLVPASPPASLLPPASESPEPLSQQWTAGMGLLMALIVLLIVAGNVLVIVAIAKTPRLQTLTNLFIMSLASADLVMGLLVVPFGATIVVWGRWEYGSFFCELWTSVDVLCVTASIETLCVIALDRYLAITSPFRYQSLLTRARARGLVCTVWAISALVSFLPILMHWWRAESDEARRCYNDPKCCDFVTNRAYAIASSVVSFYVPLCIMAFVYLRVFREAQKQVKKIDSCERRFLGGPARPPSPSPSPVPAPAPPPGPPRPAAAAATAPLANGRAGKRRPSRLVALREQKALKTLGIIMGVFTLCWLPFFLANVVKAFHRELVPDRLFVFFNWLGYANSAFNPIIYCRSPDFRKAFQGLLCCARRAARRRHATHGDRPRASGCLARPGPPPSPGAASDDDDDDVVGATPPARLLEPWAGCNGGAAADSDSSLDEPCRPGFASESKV

Consider `Nn1c(CCCCN2CCN(c3ccc4ccccc4n3)CC2)nc2c(c1=O)CCCC2`, for which the half-maximal inhibitory concentration (IC50) in data set [1] was over 1000 nM; at Adenosine receptor A3 it was over 1000 nM; at Neuromedin-K receptor, over 1000 nM; in data set [6], over 8.93 nM; in [9], 100 nM; on D(2) dopamine receptor it was over 100 nM. Also, the IC50 in [10] was 1.4 nM; on Adenosine receptor A2a, over 1000 nM. Moreover, the concentration at 2 h in data set [2] was found to be 66.5 nM. For the same molecule, in the data set on Rattus norvegicus [3], the result was Active. Also, the concentration at 8 h in [4] was 56.4 nM; in [12] it was 9.97 nM. Moreover, in data set [5], the concentration ratio (Kp) at 2 h came out at 2.56. In addition, in [7], the concentration at 4 h was determined as 16.8 nM. Moreover, the inhibition entry with Rattus norvegicus [8] was “inactive”. Also, the inhibition entry in the data set with Rattus norvegicus [11] was “Active”.
